The results in this text go back to publication PMC9401513 (Clinical Cancer Research, 2021).

One series concerns the target CYP3A4 (Homo sapiens, UniProt P08684). Briefly: Drug-drug interaction substudy with multiple-dose fluconazole. The format is in vivo. To be noted: PF-06647020 co-administered with multiple-dose fluconazole, 11 patients. In a few lines: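 Single-dose test ADC was given alone in cycle 1 (reference) and co-administered with multiple-dose fluconazole in cycle 2 (test). Unconjugated payload exposure was measured as dose-normalized AUCinf and Cmax from noncompartmental analysis. Results were expressed as ratios of adjusted geometric means with 90% confidence intervals.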

A short description of series [1]: Clinical pharmacokinetics. The class given is in vivo, human. To be noted: 0.2 to 3.7 mg/kg every 3 weeks dose levels of PF-06647020.

Where a SMILES comes first, the peptide text is derived from it. [ ]: non-standard residue; d: D form. The star is where a group is joined. Dolaproine = CO[C@@H]([C@@H]1CCCN1)[C@@H](C)C(=O)O; Dil = CC[C@H](C)[C@H](NC)[C@@H](CC(=O)O)OC; Doe = c1ccc(C[C@H](N*)c2nccs2)cc1; Aib = CC(C)(N)C(=O)O

CYP3A4, sequence (P08684 whole entry): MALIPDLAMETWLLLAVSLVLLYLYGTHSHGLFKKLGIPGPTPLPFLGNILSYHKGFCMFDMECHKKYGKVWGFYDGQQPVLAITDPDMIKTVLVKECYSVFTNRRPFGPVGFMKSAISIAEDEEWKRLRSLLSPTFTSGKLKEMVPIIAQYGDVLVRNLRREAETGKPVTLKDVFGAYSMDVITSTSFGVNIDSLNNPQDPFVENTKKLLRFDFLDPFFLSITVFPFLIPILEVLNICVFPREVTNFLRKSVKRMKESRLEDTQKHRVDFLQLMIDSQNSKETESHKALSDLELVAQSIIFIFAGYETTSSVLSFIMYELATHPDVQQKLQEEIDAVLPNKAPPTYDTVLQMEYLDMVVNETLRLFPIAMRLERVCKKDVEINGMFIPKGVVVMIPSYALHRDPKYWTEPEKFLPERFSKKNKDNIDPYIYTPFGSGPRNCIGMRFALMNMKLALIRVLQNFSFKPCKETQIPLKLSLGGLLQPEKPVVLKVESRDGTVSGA

For `CC[C@H](C)[C@@H]([C@@H](CC(=O)N1CCC[C@H]1[C@H](OC)[C@@H](C)C(=O)N[C@@H](Cc1ccccc1)c1nccs1)OC)N(C)C(=O)[C@@H](NC(=O)C(C)(C)N)C(C)C` [PF-06380101, auristatin-0101] (H-[Aib]V[Dil][Dolaproine]-Doe), the “impact of fluconazole co-administration on overall exposure” value at CYP3A4 is listed as “did not have a notable impact”.

B1: hu6M024: humanized anti-PTK7 mAb (IgG1); total antibody = conjugated or unconjugated mAb (antibody, chains of the INN, looked up, V domains shown)
VH: QVQLVQSGPEVKKPGASVKVSCKASGYTFTDYAVHWVRQAPGKRLEWIGVISTYNDYTYNNQDFKGRVTMTRDTSASTAYMELSRLRSEDTAVYYCARGNSYFYALDYWGQGTSVTVSS
VL: EIVLTQSPATLSLSPGERATLSCRASESVDSYGKSFMHWYQQKPGQAPRLLIYRASNLESGIPARFSGSGSGTDFTLTISSLEPEDFAVYYCQQSNEDPWTFGGGTKLEIK
In the case of B1, the “systemic exposure (AUCtau, Cmax) versus dose” value in series [1] was “generally increased in a dose-related manner”. In the series with CYP3A4, the “impact of fluconazole co-administration on overall exposure” value is on record as “did not have a notable impact”.
